Screening data: PubChem, several laboratories
Calb FLC: C. albicans growth inhibition with fluconazole, primary screen, CaCi-2 strain, Alamar Blue fluorescence; growth inhibition, % (no concentration beside the values); AID 1979, 2009; C. albicans CaCi-2 (fluconazole-resistant clinical isolate) + fluconazole, 48 h; actives 0.57% (n = 300,000);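 active = growth inhibition above about 58% in most replicates, limit read from the data, passing the limit was not always enough; inconclusive = exactly half the replicates above a set limit; inactive = most replicates below a set limit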;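 also: all wells also contain fluconazole at 8 µg/ml as a sub-toxic cotreatment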
Efflux pump inh: inhibitors of Candida efflux pumps in yeast, primary screen, S. cerevisiae, Nile Red, multiplex | S. cerevisiae Candida pump triplex | inhibition, % at 10 µM | actives 0.44% (n = 330,000);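 active = plate passing quality check with inhibition over a set limit, or well fluorescence over plate mean plus 4 SD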;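 also: Nile Red retained in pooled yeast measured as flow cytometry median fluorescence; higher means more Nile Red kept so more efflux inhibition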
MC4R antagonist: MC4R antagonists of cAMP signaling, primary screen, cell-based, TR-FRET, antagonist arm of biased-ligand search | Melanocortin receptor 4 (Homo sapiens), P32245 | MC4R-expressing cells, MTII-stimulated cAMP, LANCE TR-FRET | inhibition, % at 6.5 µM | actives 0.48% (n = 360,000) | AID 540295, 2011;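 active = inhibition above its plate's cutoff, the mean of tested wells on that plate plus 3 SD, cut at about 29% in these data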
Target sequence (P32245 whole entry, looked up): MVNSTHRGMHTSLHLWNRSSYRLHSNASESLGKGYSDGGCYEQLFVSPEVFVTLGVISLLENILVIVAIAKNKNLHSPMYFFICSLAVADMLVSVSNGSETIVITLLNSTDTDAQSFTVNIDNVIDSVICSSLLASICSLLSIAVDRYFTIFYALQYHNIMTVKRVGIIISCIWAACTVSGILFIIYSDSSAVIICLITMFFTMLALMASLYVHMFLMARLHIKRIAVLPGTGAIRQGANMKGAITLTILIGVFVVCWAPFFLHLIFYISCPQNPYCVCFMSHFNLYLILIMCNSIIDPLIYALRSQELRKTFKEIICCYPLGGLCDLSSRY
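System – human MC4R-expressing U2OS cells · Also added – Melanotan II · Dosing – one concentration, 6.5 µM nominal · Timing – 30-min compound, 1-h challenge, 1-h detection, room temperature · Measured by – Eu-cAMP/anti-cAMP TR-FRET, emission 671 nm · Replicates – singlicate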
GalR3 antagonist: GalR3 antagonists in HEK293 cells, primary screen, cell-based, fluorescence readout; Galanin receptor type 3 (Homo sapiens), O60755; HEK293 GalR3-CNG cAMP membrane potential fluorescence; galR3 body fused to GalR1 C-terminus; inhibition, % at 3 µM; actives 0.44% (n = 360,000); AID 651719, 2012;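 active = inhibition above the screen-wide average plus 3 SD, cut at about 13% in these data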;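 also: forskolin and galanin both at EC90 stimulate the cells; cAMP rise reported by CNG channel membrane potential dye signal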
Target sequence (O60755 1-299 limits assumed): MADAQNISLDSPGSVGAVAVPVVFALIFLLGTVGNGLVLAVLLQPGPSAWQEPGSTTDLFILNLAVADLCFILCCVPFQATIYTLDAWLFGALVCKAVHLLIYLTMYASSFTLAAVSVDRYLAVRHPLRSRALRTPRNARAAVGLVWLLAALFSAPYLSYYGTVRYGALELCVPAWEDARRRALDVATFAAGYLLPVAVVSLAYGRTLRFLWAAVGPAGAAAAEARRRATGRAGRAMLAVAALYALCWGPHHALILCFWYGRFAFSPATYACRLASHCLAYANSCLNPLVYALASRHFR
TAG inh: inhibitors of triacylglycerol accumulation, primary screen, cell-based, uHTS, fluorescence, H9c2 | H9c2 cells, Nile Red lipid (TAG) fluorescence; cells loaded with 200 µM oleic acid | inhibition, % at 12.5 µM | actives 0.66% (n = 230,000) | AID 651582, 2012;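 active = pattern-corrected inhibition of lipid staining of at least 50% with the nuclear-stain viability signal not falling by more than 50%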
MC4R barr agon: MC4R agonists recruiting beta-arrestin, primary screen, cell-based, luminescence, agonist arm of biased-ligand search; actives 0.98% (n = 360,000); activation, % at 8.9 µM; Melanocortin receptor 4 (Homo sapiens), P32245; U2OS MC4R beta-arrestin complementation; percent of melanotan II response, DMSO zero;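 active = activation above a per-plate cutoff, the mean activation of sample wells on that plate plus 3 SD, cut at about 8% in these data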
Cmpd fluor yeast: flagged as fluorescent in efflux inhibitor counter-screen; shares compounds with Efflux pump inh; S. cerevisiae AD/pABC3, compound fluorescence, flow cytometry; fluorescence ratio to DMSO, % at 10 µM; actives 4% (n = 1,700); AID 588517;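 active = fluorescence ratio to DMSO above its plate's cutoff, the plate mean ratio plus 5 SD, cut at about 210% in these data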;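 also: unstained yeast with no Nile Red so the signal is compound autofluorescence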
CaMdr1 efflux inh: inhibitors of Candida albicans Mdr1 efflux, confirmation, flow cytometry, singleplex, Cherry Pick1 set | actives 1% (n = 1,700) | inhibition, % at 10 µM | S. cerevisiae AD/CaMDR1, Nile Red efflux | AID 588518, 2011 | shares compounds with Efflux pump inh; in the data active = inhibition above about 26%;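 also: higher means more Nile Red retained so more efflux inhibition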
Cdr2 pump inh: inhibitors of Candida albicans Cdr2 efflux pump, confirmation, S. cerevisiae AD/CaCDR2, flow cytometry, cherry pick 1, singleplex; shares compounds with Efflux pump inh; Nile Red retention; Nile Red retention ratio vs DMSO, % at 10 µM; actives 4% (n = 1,700); AID 588520, 2011; in the data active = Nile Red retention ratio vs DMSO above about 190%;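 also: higher ratio means more blocking of Cdr2 efflux of the dye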
Cdr1 pump inh: inhibitors of Candida albicans Cdr1 efflux pump, confirmation, S. cerevisiae AD/CaCDR1, flow cytometry, cherry pick 1, singleplex; inhibition, % at 10 µM; shares compounds with Efflux pump inh; Nile Red efflux; actives 1% (n = 1,700);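 active = inhibition above the screen-wide mean plus twice its standard deviation, cut at about 32% in these data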
Hits are given with their value; i = inactive; ? = inconclusive; nt = no result given; + = active, no number. Hits are enriched below; roughly 2.9% of the tested compounds scored in any of these assays.

SMILES | Calb FLC | Efflux pump inh | MC4R antagonist | GalR3 antagonist | TAG inh | MC4R barr agon | Cmpd fluor yeast | CaMdr1 efflux inh | Cdr2 pump inh | Cdr1 pump inh
Cn1ccc(C(=O)Nc2sc3c(c2C#N)CCC3)n1 | i | i | i | i | nt | i | i | i | i | i
CC(C)(C)c1ccc(S(=O)(=O)NCCc2ccncc2)cc1 | i | i | i | i | i | i | nt | nt | nt | nt
N/C(=N\OC(=O)Cc1ccccc1)c1ccccc1Cl | i | i | i | i | i | i | i | i | i | i
Cc1nc2ccccc2n2c(O)c(CC(=O)O)cc12 | i | 0.5 | i | i | nt | 8.3 | i | i | i | i
Cc1ccc(-n2c(-c3ccc(Br)cc3)c[n+]3c2CCc2ccc4cccnc4c2-3)cc1 | 99 | 1.1 | i | i | nt | i | i | i | + | i
COCCNc1nc2cc(-c3ccc(C)cc3)sc2c(=O)n1C | nt | nt | i | i | i | i | nt | nt | nt | nt
Cn1c(=O)c2ccccc2n(C)c1=O | nt | nt | nt | i | nt | nt | nt | nt | nt | nt
Cc1cccc(-c2cnc(C(O)c3ccc(Cl)cc3C)[nH]2)c1 (configuration not stated) | nt | nt | i | i | i | i | nt | nt | nt | nt
CCOc1ccc(/C=N/NC(=O)c2nnn(-c3nonc3N)c2COc2ccc(F)cc2)cc1 | i | i | i | i | i | i | i | i | i | i
CCCCCC1C(C(=O)OCC)C(=O)NC1(C(=O)OCC)C(=O)OCC (configuration not stated) | nt | nt | i | i | i | i | nt | nt | nt | nt
Cc1ccc(C)c(OCc2cc(C(=O)N3CCNC(=O)C3)no2)c1 | i | i | i | i | nt | i | i | i | i | i
CNS(=O)(=O)c1ccc(CNC[C@H]2O[C@@H](n3cnc4c(=O)[nH]c(N)nc43)[C@H](O)[C@@H]2O)cc1 | nt | nt | nt | i | nt | nt | nt | nt | nt | nt
N#C/C(=C\c1ccco1)C(=O)Nc1cccc2ncccc12 | i | i | i | i | nt | i | i | i | i | i
CCC(=O)OC1(C)C(=O)C2=COC(c3ccc(OC)cc3)=CC2=C(Br)C1=O (configuration not stated) | i | i | i | i | i | i | nt | nt | nt | nt
N#C/C(=C\c1ccc(O)c([N+](=O)[O-])c1)c1nc2ccccc2s1 | ? | nt | i | i | nt | i | nt | nt | nt | nt
CCN(CC)c1ccc(/C=C/C(=O)c2cccnc2)cc1 | 93 | 69 | i | i | nt | i | i | i | i | i
COC(=O)Cc1nnn2c1[C@H](C)[C@H](c1cccc(OC)c1OC)OCC2 | nt | nt | nt | i | nt | nt | nt | nt | nt | nt
Cc1ccc(Cn2nnc3c(=O)[nH]c(C4CCN(S(=O)(=O)c5ccccc5)CC4)nc32)cc1 | i | i | i | nt | nt | i | i | i | i | i
CCSc1cnc(-c2ccccc2)n1CC | i | 0.5 | i | i | nt | i | i | i | i | i
CC(C)(O)CN(CCCNC(=S)Nc1ccccc1)C(=S)Nc1ccccc1 | nt | nt | i | i | i | i | nt | nt | nt | nt
C[C@H](NS(=O)(=O)OCC(Cl)(Cl)Cl)C1CC1c1ccccc1 (some centres not stated) | i | i | i | i | i | i | nt | nt | nt | nt
Cc1ccc(CN2CC(C(=O)Nc3ccc(S(=O)(=O)N4CCCCC4)cc3)CC2=O)cc1 (configuration not stated) | i | 16 | i | i | i | i | i | i | i | i
COc1ccc(-c2csc(C(C)(O)c3ccncc3)n2)cc1OC (configuration not stated) | nt | nt | i | i | i | i | nt | nt | nt | nt
CCOCCCNc1nc(C(F)(F)F)nc2c1nnn2Cc1ccccc1Cl | i | i | i | i | nt | i | nt | nt | nt | nt
Nc1nonc1-n1nnc(C(=O)N/N=C/c2ccccc2)c1CSc1ccccc1 | i | i | i | i | i | i | i | i | i | i
SMILES | Calb FLC | Efflux pump inh | MC4R antagonist | GalR3 antagonist | TAG inh | MC4R barr agon | Cmpd fluor yeast | CaMdr1 efflux inh | Cdr2 pump inh | Cdr1 pump inh
C/C(=N\NC(=O)c1nnn(-c2nonc2N)c1COc1ccc(F)cc1)c1ccc(Cl)cc1 | i | i | i | i | i | i | i | i | i | i
O=C(O)c1cccc(S(=O)(=O)Nc2ccccc2Oc2ccccc2)c1 | nt | nt | i | i | i | i | nt | nt | nt | nt
COc1ccccc1C(CNC(=O)CNC(=O)c1cccc(Cl)c1)N1CCCC1 (configuration not stated) | nt | nt | i | i | i | i | nt | nt | nt | nt
CC(C)OC(=O)c1ccc(COC(=O)c2cccc(-c3nnc(-c4ccccc4)o3)c2)cc1 | i | 7.6 | i | i | nt | i | i | i | i | i
O=C(Nc1ccccc1)c1ccccc1NS(=O)(=O)c1ccc(Cl)s1 | i | i | i | i | i | i | nt | nt | nt | nt
CCN1CCN(c2cc(SC(C)C)nc(-c3ccc(OC)cc3)n2)CC1 | i | nt | i | i | i | i | i | i | i | i
N#Cc1nc(COc2ccc(Cl)cc2Cl)oc1N1CCOCC1 | i | 0.8 | i | i | nt | i | i | i | i | i
CCc1ccc(C(O)c2ncc(-c3cccc(OC)c3)[nH]2)cc1 (configuration not stated) | nt | nt | i | nt | i | i | nt | nt | nt | nt
CCOc1ccc(/C(O)=C2/C(=O)C(=O)N(CCN(C)C)C2c2ccccc2)cc1Cl (configuration not stated) | i | 8.9 | i | i | i | i | i | i | i | i
Cc1ccc(-c2cc(C(=O)Nc3ccc(S(=O)(=O)Nc4ncccn4)cc3)c3ccccc3n2)cc1 | i | 8.2 | i | i | nt | i | i | i | i | i
CCc1ccc(-c2cc(C(=O)Nc3ccc(S(=O)(=O)NC(C)=O)cc3)c3ccccc3n2)cc1 | i | i | i | i | i | i | i | i | i | i
O=C(Oc1c(-c2ccccc2)c(=O)n2c3c(cccc13)CC2)c1ccco1 | i | i | i | i | i | i | i | i | i | i
